Measurements pooled from the literature.
Compare with care: the assays were run in different laboratories.
Target: Serine/threonine-protein kinase PAK 5 (PAK5, Homo sapiens, UniProt Q9P286)

CCS(=O)(=O)c1cc2cc(C[C@](O)(CC(C)(C)c3ccc(F)cc3C(N)=O)C(F)(F)F)[nH]c2cn1  remaining binding (cell-free assay; competition with immobilised ligand; 1 µM): 100%
O=C(Nc1cnn(-c2csc(C(=O)NC3COC3)c2)c1)Nc1c(F)cccc1Cl  remaining activity (enzyme activity; inhibitor; 5 µM): 92.9%
Oc1cccc(-c2nc(N3CCOCC3)c3oc4ncccc4c3n2)c1  remaining activity (enzyme activity; inhibitor; 10 µM): 112%
CC(C)(O)[C@H]1CC[C@H](Nc2ccc3ncc(-c4cccc(C(F)(F)F)c4)n3n2)CC1  remaining activity (enzyme activity; inhibitor; 1 µM): 98.1%
CCCOc1ccc(OC)c(F)c1C(=O)c1ccc(C(=O)N[C@@H]2CNC[C@H]2NC(=O)c2ccc3[nH]ncc3c2)cc1  remaining activity (enzyme activity; inhibitor; 10 µM): 85%
CN(C)C(=O)Cn1cc(-c2nc(C3(c4ccc(-c5cnc(N)nc5)cc4)CC3)no2)cn1  remaining binding (cell-free assay; competition with immobilised ligand; 1 µM): 88%
Nc1ncnc2occ(-c3ccc(NC(=O)Nc4cc(C(F)(F)F)ccc4F)cc3)c12  remaining signal (cell-free assay; inhibitor; 20 µM): 60%
Cc1cnc(NC2CCOCC2)nc1-n1cnc(C(=O)NC(CN)c2cc(F)cc(Cl)c2)c1 (centres unmarked)  remaining activity (enzyme activity; inhibitor; radiometric; 1 µM): 83%
CCOc1cc(-c2nncn2C)ccc1Nc1ncc2cc(C)nc(NCC(C)(C)C)c2n1  inhibition (enzyme activity; inhibitor; FRET; 1 µM): < 15%
CNC(=O)c1cc(Oc2ccc(NC(=O)Nc3ccc(Cl)c(C(F)(F)F)c3)cc2)ccn1  inhibition (enzyme activity; inhibitor; 0.3 µM): -18%
O=C(Nc1cnn(-c2csc(C(=O)NC3COC3)c2)c1)Nc1ccccc1Cl  remaining activity (enzyme activity; inhibitor; 5 µM): 92.1%
CCC(=N\O)/C(C)=C/c1ccc(F)cc1  remaining binding (cell-free assay; competition with immobilised ligand; 1 µM): 100%
Cc1ccc(C(=O)NCc2ccsc2)cc1C#Cc1cn(C(C)C)c2ncnc(N)c12  activity vs control (enzyme activity; inhibitor; 1 µM): 105%
Cc1nccc(COC(=O)N2C[C@@H]3[C@@H](CNC(=O)c4ccc5[nH]nnc5c4)[C@@H]3C2)n1  remaining binding (cell-free assay; competition with immobilised ligand; 1 µM): 92%
CCN(CC)CCNC(=O)c1c(C)[nH]c(/C=C2\C(=O)Nc3ccc(F)cc32)c1C  inhibition (enzyme activity; inhibitor; 0.3 µM): -4%
CC(C)(C)C(=O)c1sc(NC2CCCCC2)nc1N  remaining activity (enzyme activity; inhibitor; 10 µM): 110%
CN1CCN(c2cnc3c(C4CCN(C(=O)c5ccc(OC(F)(F)F)cc5N)CC4)ncnc3c2)CC1  remaining binding (cell-free assay; competition with immobilised ligand; 1 µM): 100%
O=C1Nc2ccc(Cl)cc2C1=Cc1cc(Cl)c(O)c(Cl)c1  remaining signal (cell-free assay; 0.5 µM): 91.5%
COc1cc2ncnc(Nc3ccc(Oc4ccccc4)cc3C)c2cc1OC  inhibition (enzyme activity; inhibitor; 1 µM): 1%
Cc1noc([C@H]2C[C@@H](c3ccc(C(F)(F)F)cc3)CN(C(=O)N3CCS(=O)(=O)C3)C2)n1  remaining binding (cell-free assay; competition with immobilised ligand; 1 µM): 100%
CC(C)(C)c1nc(-c2cccc(NS(=O)(=O)c3c(F)cccc3F)c2F)c(-c2ccnc(N)n2)s1  remaining activity (enzyme activity; inhibitor; radiometric; 1 µM): 78%
O=C(O)[C@H]1[C@H](Cn2nnc3ccccc3c2=O)CC[C@@H]1C(=O)c1ccc(OCCC2CCOCC2)cc1  remaining binding (cell-free assay; competition with immobilised ligand; 1 µM): 98%
C[C@H]1CCN(c2nccc(-c3cnn4ncccc34)n2)C1  remaining binding (binding; 1 µM): 100%
CS(=O)(=O)CCNCc1ccc(-c2ccc3ncnc(Nc4ccc(OCc5cccc(F)c5)c(Cl)c4)c3c2)o1  remaining signal (cell-free assay; 0.5 µM): 98.5%
FC(F)(F)Oc1cccc(-c2cnc3ccc(-c4ccncc4)nn23)c1  activity vs control (enzyme activity; inhibitor; radiometric; 1 µM): 72%
FC(F)c1nc2ccccc2n1-c1nc(N2CCOCC2)nc(N2CCOCC2)n1  remaining activity (enzyme activity; inhibitor; 10 µM): 84%
COc1cc(Nc2cnc(C#N)c(O[C@H](C)CN(C)C)n2)ncc1-c1cnn(C)c1  remaining activity (enzyme activity; inhibitor; radiometric; 1 µM): 93%
Nc1c(C(=O)NCc2ccc(C(=O)NCCCC3CCCCC3)cc2)cnn1-c1ccccc1  remaining binding (cell-free assay; competition with immobilised ligand; 0.1 µM): 100%
Nc1nc(Nc2ccc(S(N)(=O)=O)cc2)nn1C(=O)c1c(F)cccc1F  remaining signal (cell-free assay; 0.5 µM): 85.4%
